Drawing on ChEMBL document CHEMBL4261564, “Studies on enantioselectivity of chiral 4-acetylamino-6-alkyloxy-2-alkylthiopyrimidines acting as antagonists of the human A3 adenosine receptor” (Medchemcomm, 2018), this text covers Ki and IC50 for nine compounds.

Test [1] deals with T1, Adenosine receptor A3 (Homo sapiens, UniProt P0DMS8).
T1 sequence (P0DMS8 whole entry): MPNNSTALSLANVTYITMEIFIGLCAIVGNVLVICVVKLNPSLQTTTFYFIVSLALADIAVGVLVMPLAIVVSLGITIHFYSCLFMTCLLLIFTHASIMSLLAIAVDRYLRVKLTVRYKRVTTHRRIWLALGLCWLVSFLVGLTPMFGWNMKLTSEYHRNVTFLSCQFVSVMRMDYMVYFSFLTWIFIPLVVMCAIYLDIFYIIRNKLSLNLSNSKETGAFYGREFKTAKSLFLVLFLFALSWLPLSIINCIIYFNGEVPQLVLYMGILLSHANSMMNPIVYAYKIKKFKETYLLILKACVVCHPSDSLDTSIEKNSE
Description: Displacement of [3H]NECA from recombinant human adenosine A3 receptor expressed in CHO cell membranes measured after 180 mins.

The target of test [2] is T1, Adenosine receptor A3. Description: Antagonist activity at recombinant human adenosine A3 receptor expressed in CHO cells assessed as reduction in Cl-IB-MECA-induced inhibition of forskolin-stimulated [3H]cAMP accumulation preincubated for 10 mins followed by Cl-IB-MECA addition measured after 30 mins by liquid scintillation counting method. The class given is functional, cell-based. A digest of the protocol: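 A3 AR CHO cells are plated at about 30,000 per well and used 24 h later. They are preincubated 15 min at 37 °C in DMEM containing ADA 1 U/mL and Ro20-1724 20 µM. Compound is added 10 min before Cl-IB-MECA, with 1 µM forskolin present. The reaction is stopped with 0.4 N HCl and neutralised with KOH. cAMP is measured by competitive binding of [3H]cAMP (2 nM) to bovine adrenal binding protein for 150 min at 0 °C, then filtered and counted by scintillation.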

The target of another test is T2, Adenosine receptor A1 (Homo sapiens, UniProt P30542).
T2 sequence (P30542 whole entry): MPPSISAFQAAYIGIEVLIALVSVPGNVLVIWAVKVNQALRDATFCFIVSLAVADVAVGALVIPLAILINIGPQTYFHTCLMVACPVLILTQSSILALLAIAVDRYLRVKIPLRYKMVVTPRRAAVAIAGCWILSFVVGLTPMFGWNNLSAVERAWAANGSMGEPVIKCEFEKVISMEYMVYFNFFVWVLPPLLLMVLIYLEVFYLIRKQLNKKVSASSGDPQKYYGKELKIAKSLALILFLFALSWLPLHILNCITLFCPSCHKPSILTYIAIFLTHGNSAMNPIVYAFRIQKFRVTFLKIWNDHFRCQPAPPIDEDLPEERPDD
Description: Displacement of [3H]DPCPX from human adenosine A1 receptor expressed in CHO cell membranes after 180 mins. The gist of the method: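 Membranes (30 µg protein) are incubated with 3 nM [3H]DPCPX at 25 °C in Tris-HCl 50 mM, MgCl2 2 mM, ADA 2 U/mL, pH 7.4. Six test concentrations are used, and nonspecific binding is set with 50 µM R-PIA. The Kd of 3 nM is used for Ki. Values are the mean of at least three experiments, each in duplicate.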

Another test addresses Adenosine receptor A2a (Homo sapiens, UniProt P29274). Description: Displacement of [3H]NECA from recombinant human adenosine A2A receptor expressed in CHO cell membranes measured after 90 mins.
The target in another test is T3, Adenosine receptor A2b (Homo sapiens, UniProt P29275).
T3 sequence (P29275 whole entry): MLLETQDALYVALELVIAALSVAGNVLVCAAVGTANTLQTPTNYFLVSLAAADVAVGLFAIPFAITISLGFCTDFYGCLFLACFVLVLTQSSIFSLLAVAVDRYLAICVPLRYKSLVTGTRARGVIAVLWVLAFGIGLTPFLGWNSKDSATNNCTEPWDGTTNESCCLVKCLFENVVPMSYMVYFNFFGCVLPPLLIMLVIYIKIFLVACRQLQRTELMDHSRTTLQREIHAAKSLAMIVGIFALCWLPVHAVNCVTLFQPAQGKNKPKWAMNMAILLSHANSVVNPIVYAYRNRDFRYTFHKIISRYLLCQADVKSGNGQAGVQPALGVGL
Put plainly: Displacement of [3H]NECA from recombinant human adenosine A2B receptor expressed in CHO cell membranes measured after 180 mins.

Adenosine receptor A2a, sequence (P29274 whole entry): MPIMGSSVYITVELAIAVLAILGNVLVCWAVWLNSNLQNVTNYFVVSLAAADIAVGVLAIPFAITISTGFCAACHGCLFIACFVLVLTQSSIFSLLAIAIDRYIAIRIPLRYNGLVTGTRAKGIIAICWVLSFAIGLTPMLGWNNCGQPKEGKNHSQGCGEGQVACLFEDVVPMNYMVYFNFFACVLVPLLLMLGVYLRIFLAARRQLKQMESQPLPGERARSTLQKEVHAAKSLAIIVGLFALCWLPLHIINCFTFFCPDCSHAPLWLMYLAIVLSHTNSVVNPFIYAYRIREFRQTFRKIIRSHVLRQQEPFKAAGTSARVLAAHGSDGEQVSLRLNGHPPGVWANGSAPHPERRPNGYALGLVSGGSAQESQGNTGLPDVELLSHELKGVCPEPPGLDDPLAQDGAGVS

`CCCOc1cc(NC(C)=O)nc(S[C@H](C)c2ccccc2)n1`: on Adenosine receptor A3 [1], the Ki was 737 nM.

Regarding `CCCSc1nc(NC(C)=O)cc(O[C@@H](C)c2ccccc2)n1`, the Ki on Adenosine receptor A3 [1] came out at 0.5 nM. On Adenosine receptor A3 [2], the IC50 stood at 7.9 nM.

`CC[C@@H](C)Oc1cc(NC(C)=O)nc(SCc2ccccc2)n1`: the Ki on Adenosine receptor A3 [1] was 1390 nM.

In the case of `CC[C@H](C)Oc1cc(NC(C)=O)nc(SCc2ccccc2)n1`, on Adenosine receptor A3 [1], the inhibition constant (Ki) worked out at 183 nM. Further, the 50% inhibitory concentration (IC50) at Adenosine receptor A3 [2] was found to be 153 nM.

Turning to `CCCSc1nc(NC(C)=O)cc(O[C@H](C)c2ccccc2)n1`, the Ki on Adenosine receptor A3 [1] turned out to be 1.7 nM.

Turning to `CCCOc1cc(NC(C)=O)nc(S[C@@H](C)c2ccccc2)n1`, the Ki at Adenosine receptor A3 [1] amounted to 440 nM. For the same compound, the half-inhibitory concentration (IC50) on Adenosine receptor A3 [2] stood at 428 nM.

Regarding `CCCSc1nc(NC(C)=O)cc(OC(C)c2ccccc2)n1` (racemic), the Ki is 0.6 nM on Adenosine receptor A3 [1], more than 1000 nM at Adenosine receptor A1, more than 1000 nM at Adenosine receptor A2a and more than 1000 nM on Adenosine receptor A2b.

For `CCC(C)Oc1cc(NC(C)=O)nc(SCc2ccccc2)n1` (racemic), the Ki at Adenosine receptor A3 [1] was 195 nM; at Adenosine receptor A1 it was more than 1000 nM; on Adenosine receptor A2a it was more than 1000 nM; on Adenosine receptor A2b, more than 1000 nM.

For `CCCOc1cc(NC(C)=O)nc(SC(C)c2ccccc2)n1` (racemic), the Ki at Adenosine receptor A3 [1] was 580 nM; at Adenosine receptor A1, more than 1000 nM; on Adenosine receptor A2a, more than 1000 nM; on Adenosine receptor A2b, more than 1000 nM.
